In ChEMBL document CHEMBL3046139, “Preparation and phytotoxicity of novel kaurane diterpene amides with potential use as herbicides” (J Agric Food Chem, 2008):
Activity calls are given as the source filed them.

Experiments:
Format in all cases: functional, organism-based
Lactuca sativa [1] = assay: Phytotoxicity in Lactuca sativa cv. Grand Rapids (lettuce) assessed as inhibition of seed germination at 1 mM measured 5 days post compound treatment
In short: (§1)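 Test solutions in deionized water, buffered with 10 mM MES and adjusted to pH 6.0-6.5 with NaOH. Concentrations below 10^-3 M made by dilution series. Osmotic pressure 30-38 mOsmolar. Petri dishes sealed with Parafilm and kept in the dark at 25 °C for 5 days, in triplicate. Seed counted as germinated when radicle was at least 0.2 mm. Radicle and shoot lengths measured by pachymeter with dishes held at 4 °C. Results given as percent difference from untreated control means. Student's t-test, P ≤ 0.05.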

Lactuca sativa [2] = assay: Phytotoxicity in Lactuca sativa cv. Grand Rapids (lettuce) assessed as inhibition of radicle length at 1 mM measured 5 days post compound treatment; in short: as §1
Lactuca sativa [3] = assay: Phytotoxicity in Lactuca sativa cv. Grand Rapids (lettuce) assessed as inhibition of shoot length at 1 mM measured 5 days post compound treatment; in short: as §1
Lactuca sativa [4] = assay: Stimulation of seed germination in Lactuca sativa cv. Grand Rapids (lettuce) at 0.1 uM measured 5 days post compound treatment; in short: as §1
Lactuca sativa [5] = assay: Stimulation of radicle growth in Lactuca sativa cv. Grand Rapids (lettuce) at 10 uM measured 5 days post compound treatment; in short: as §1
Lactuca sativa [6] = assay: Phytotoxicity in Lactuca sativa cv. Grand Rapids (lettuce) assessed as inhibition of seed germination at 10 uM measured 5 days post compound treatment; in short: as §1
Lactuca sativa [7] = assay: Stimulation of shoot growth in Lactuca sativa cv. Grand Rapids (lettuce) at 10 uM measured 5 days post compound treatment; in short: as §1
Lactuca sativa [8] = assay: Phytotoxicity in Lactuca sativa cv. Grand Rapids (lettuce) assessed as inhibition of seed germination at 0.1 uM measured 5 days post compound treatment; in short: as §1
Lactuca sativa [9] = assay: Stimulation of radicle growth in Lactuca sativa cv. Grand Rapids (lettuce) at 0.1 uM measured 5 days post compound treatment; in short: as §1
Lactuca sativa [10] = assay: Stimulation of shoot growth in Lactuca sativa cv. Grand Rapids (lettuce) at 0.1 uM measured 5 days post compound treatment; in short: as §1
Lactuca sativa [11] = assay: Stimulation of seed germination in Lactuca sativa cv. Grand Rapids (lettuce) at 1 mM measured 5 days post compound treatment; in short: as §1

C=C1C[C@@]23CC[C@H]4[C@@](C)(CCC[C@@]4(C)C(=O)NCCCCN)[C@@H]2CC[C@@H]1C3
active: inhibition (Lactuca sativa [1]) | inhibition (Lactuca sativa [2]) | inhibition (Lactuca sativa [3]) | Activity (Lactuca sativa [4])

C=C1C[C@@]23CC[C@@H]4[C@](C)(C(=O)N5CCNCC5)CCC[C@@]4(C)C2=CC[C@@H]1C3
active: inhibition (Lactuca sativa [1]) | inhibition (Lactuca sativa [2]) | inhibition (Lactuca sativa [3]) | Activity (Lactuca sativa [5]) | inhibition (Lactuca sativa [6]) | Activity (Lactuca sativa [7]) | inhibition (Lactuca sativa [8]) | Activity (Lactuca sativa [9]) | Activity (Lactuca sativa [10])

C=C1C[C@@]23CC[C@H]4[C@@](C)(CCC[C@@]4(C)C(=O)Nc4ccccc4)[C@@H]2CC[C@@H]1C3
active: inhibition (Lactuca sativa [1]) | inhibition (Lactuca sativa [2]) | inhibition (Lactuca sativa [3]) | inhibition (Lactuca sativa [6]) | inhibition (Lactuca sativa [8])

C=C1C[C@@]23CC[C@H]4[C@@](C)(CCC[C@@]4(C)C(=O)N4CCNCC4)[C@@H]2CC[C@@H]1C3
active: inhibition (Lactuca sativa [1]) | inhibition (Lactuca sativa [2]) | inhibition (Lactuca sativa [3]) | Activity (Lactuca sativa [5]) | inhibition (Lactuca sativa [6]) | Activity (Lactuca sativa [7]) | inhibition (Lactuca sativa [8]) | Activity (Lactuca sativa [9]) | Activity (Lactuca sativa [10])

C=C1C[C@@]23CC[C@@H]4[C@](C)(C(=O)NCCCCCC)CCC[C@@]4(C)C2=CC[C@@H]1C3
active: inhibition (Lactuca sativa [1]) | inhibition (Lactuca sativa [2]) | inhibition (Lactuca sativa [3]) | inhibition (Lactuca sativa [6]) | inhibition (Lactuca sativa [8])

C=C1C[C@@]23CC[C@@H]4[C@](C)(C(=O)NCCCN)CCC[C@@]4(C)C2=CC[C@@H]1C3
active: inhibition (Lactuca sativa [1]) | inhibition (Lactuca sativa [2]) | inhibition (Lactuca sativa [3]) | inhibition (Lactuca sativa [6]) | inhibition (Lactuca sativa [8])

C=C1C[C@@]23CC[C@H]4[C@@](C)(CCC[C@@]4(C)C(=O)NC4CCCCC4)[C@@H]2CC[C@@H]1C3
active: inhibition (Lactuca sativa [1]) | inhibition (Lactuca sativa [2]) | inhibition (Lactuca sativa [3]) | inhibition (Lactuca sativa [6]) | inhibition (Lactuca sativa [8])

C=C1C[C@@]23CC[C@H]4[C@@](C)(CCC[C@@]4(C)C(=O)N4CCOCC4)[C@@H]2CC[C@@H]1C3
active: inhibition (Lactuca sativa [1]) | inhibition (Lactuca sativa [2]) | inhibition (Lactuca sativa [3]) | inhibition (Lactuca sativa [6]) | inhibition (Lactuca sativa [8])

C=C1C[C@@]23CC[C@H]4[C@@](C)(CCC[C@@]4(C)C(=O)NCCN)[C@@H]2CC[C@@H]1C3
active: inhibition (Lactuca sativa [1]) | inhibition (Lactuca sativa [2]) | inhibition (Lactuca sativa [3]) | inhibition (Lactuca sativa [6]) | inhibition (Lactuca sativa [8])

C=C1C[C@@]23CC[C@H]4[C@@](C)(CCC[C@@]4(C)C(=O)NCCCCCC)[C@@H]2CC[C@@H]1C3
active: inhibition (Lactuca sativa [1]) | inhibition (Lactuca sativa [2]) | inhibition (Lactuca sativa [3]) | inhibition (Lactuca sativa [6]) | inhibition (Lactuca sativa [8])

C=C1C[C@@]23CC[C@@H]4[C@](C)(C(=O)NCCN)CCC[C@@]4(C)C2=CC[C@@H]1C3
active: inhibition (Lactuca sativa [1]) | inhibition (Lactuca sativa [2]) | inhibition (Lactuca sativa [3]) | inhibition (Lactuca sativa [6]) | inhibition (Lactuca sativa [8])

C=C1C[C@]23C[C@@]1(O)CC[C@H]2[C@@]12C=C[C@H](O)[C@@](C)(C(=O)O1)[C@H]2[C@@H]3C(=O)O
active: Activity (Lactuca sativa [11])

C=C1C[C@@]23CC[C@@H]4[C@](C)(C(=O)NCCCCN)CCC[C@@]4(C)C2=CC[C@@H]1C3
active: inhibition (Lactuca sativa [1]) | inhibition (Lactuca sativa [2]) | inhibition (Lactuca sativa [3]) | Activity (Lactuca sativa [4])

C=C1C[C@@]23CC[C@@H]4[C@](C)(C(=O)Nc5ccccc5)CCC[C@@]4(C)C2=CC[C@@H]1C3
active: inhibition (Lactuca sativa [1]) | inhibition (Lactuca sativa [2]) | inhibition (Lactuca sativa [3]) | inhibition (Lactuca sativa [6]) | inhibition (Lactuca sativa [8])

C=C1C[C@@]23CC[C@@H]4[C@](C)(C(=O)N5CCOCC5)CCC[C@@]4(C)C2=CC[C@@H]1C3
active: inhibition (Lactuca sativa [1]) | inhibition (Lactuca sativa [2]) | inhibition (Lactuca sativa [3]) | inhibition (Lactuca sativa [6]) | inhibition (Lactuca sativa [8])

C=C1C[C@@]23CC[C@@H]4[C@](C)(C(=O)NC5CCCCC5)CCC[C@@]4(C)C2=CC[C@@H]1C3
active: inhibition (Lactuca sativa [1]) | inhibition (Lactuca sativa [2]) | inhibition (Lactuca sativa [3]) | inhibition (Lactuca sativa [6]) | inhibition (Lactuca sativa [8])

C=C1C[C@@]23CC[C@H]4[C@@](C)(CCC[C@@]4(C)C(=O)NCCCN)[C@@H]2CC[C@@H]1C3
active: inhibition (Lactuca sativa [1]) | inhibition (Lactuca sativa [2]) | inhibition (Lactuca sativa [3]) | inhibition (Lactuca sativa [6]) | inhibition (Lactuca sativa [8])
